From ChEMBL document CHEMBL3808283, “Biological Characterization and in Vivo Assessment of the Activity of a New Synthetic Macrocyclic Antifungal Compound” (J Med Chem, 2016)
Converted amounts (≈) assume the structure as drawn. The source made the active and inactive calls. The rule behind the calls is not given here.

What was measured:
Candida albicans [1] = experiment: Upregulation of orf19.3378 gene expression in Candida albicans SC5314 at 3 uM after 45 mins by microarray method relative to control; assay type: functional
How it was run: (§1)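 Log-phase cultures in liquid YEPD were exposed to 3 µM compound (final) for 15 or 45 min, with untreated controls sampled at the same times, in three biological replicates. Total RNA was extracted by glass-bead/phenol-chloroform disruption and integrity-checked. One-color Cy3-labelled cRNA (600 ng) was hybridized for 17 h at 65 °C to 8 × 15K arrays, and fold change was taken versus control.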

Magnusiomyces capitatus = experiment: Antifungal activity against Geotrichum capitatum measured at 24 hrs by broth dilution assay; assay type: functional
How it was run: (§2)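 EUCAST broth microdilution, including the update for non-fermenting yeasts (Cryptococcus, Geotrichum), on clinical and reference yeast isolates. Incubated at 37 °C and read at 24, 48 and 72 h. MIC taken as the lowest concentration with no visible growth. For Cryptococcus and Geotrichum, MICs were read only once growth was visible in the control row.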

Candida albicans [2] = experiment: Upregulation of CDR1 gene expression in Candida albicans SC5314 at 3 uM after 45 mins by microarray method relative to control; assay type: functional
How it was run: (§3)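 Log-phase C. albicans SC5314 in liquid YEPD exposed to 3 µM final for 15 or 45 min; untreated controls taken at the same time points. Three biological replicates. RNA extracted by glass-bead/phenol-chloroform method and integrity checked. One-color Cy3-labeled cRNA (600 ng) hybridized 17 h at 65 °C to 8 × 15K arrays. Expression expressed as fold change versus control.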

Candida albicans [3] = experiment: Upregulation of FCR1 gene expression in Candida albicans SC5314 at 3 uM after 15 mins by microarray method relative to control; assay type: functional; how it was run: as §3
Candida albicans [4] = experiment: Antifungal activity against Candida albicans 15T measured at 72 hrs by broth dilution assay; assay type: functional; how it was run: as §2
Candida albicans [5] = experiment: Upregulation of orf19.1438 gene expression in Candida albicans SC5314 at 3 uM after 45 mins by microarray method relative to control; assay type: functional; how it was run: as §3
Candida albicans [6] = experiment: Upregulation of PDR16 gene expression in Candida albicans SC5314 at 3 uM after 45 mins by microarray method relative to control; assay type: functional; how it was run: as §3
Candida parapsilosis [7] = experiment: Antifungal activity against Candida parapsilosis 64E measured at 48 hrs by broth dilution assay; assay type: functional; conditions: Lodderomyces parapsilosis; how it was run: as §2
[8] = Antifungal activity against Geotrichum silvicola measured at 24 hrs by broth dilution assay; assay type: functional; how it was run: as §2
Candida albicans [9] = experiment: Antifungal activity against Candida albicans 15T measured at 48 hrs by broth dilution assay; assay type: functional; how it was run: as §2
Candida parapsilosis [10] = experiment: Fungistatic activity against Candida parapsilosis 81E at 20 uM after 24 to 48 hrs by time kill assay; assay type: functional, organism-based
How it was run: (§4)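 EUCAST broth microdilution at 37 °C. From wells at MIC, 2×, 4× and 8× MIC, 10 µL aliquots were taken, serially 10-fold diluted in saline and plated on Sabouraud dextrose agar. Plates were incubated at 37 °C for 24/48 h, and 48 h for Cryptococcus and Geotrichum. Done in duplicate, detection limit 10 CFU/mL. A drop of at least 3 Log10 CFU/mL from the initial inoculum in 24 h counts as fungicidal; a smaller drop counts as fungistatic.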

Candida albicans [11] = experiment: Upregulation of orf19.7336 gene expression in Candida albicans SC5314 at 3 uM after 45 mins by microarray method relative to control; assay type: functional; how it was run: as §1
Candida albicans [12] = experiment: Upregulation of RTA2 gene expression in Candida albicans SC5314 at 3 uM after 45 mins by microarray method relative to control; assay type: functional; how it was run: as §3
Candida parapsilosis [13] = experiment: Antifungal activity against Candida parapsilosis ATCC 34136 measured at 48 hrs by broth dilution assay; assay type: functional; conditions: Lodderomyces parapsilosis, ATCC 34136, 48 h; how it was run: as §2
Candida albicans [14] = experiment: Antifungal activity against Candida albicans 4T measured at 24 hrs by broth dilution assay; assay type: functional; how it was run: as §2
Candida albicans [15] = experiment: Antifungal activity against Candida albicans ATCC 60193 measured at 48 hrs by broth dilution assay; assay type: functional; conditions: ATCC 60193, 48 h; how it was run: as §2
Candida albicans [16] = experiment: Upregulation of CRZ2 gene expression in Candida albicans SC5314 at 3 uM after 15 mins by microarray method relative to control; assay type: functional; how it was run: as §3
Candida albicans [17] = experiment: Antifungal activity against Candida albicans isolate DSY654 harboring CDR1/2 deletion mutant at 10 uM by serial dilution assay; assay type: functional, organism-based
How it was run: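 Spot dilution assay: C. albicans cells 10-fold serially diluted from 2 × 10^7 cells/mL, with 5 µL of each dilution spotted onto YEPD agar plates containing the drug.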

[18] = Antifungal activity against Geotrichum silvicola measured at 72 hrs by broth dilution assay; assay type: functional; how it was run: as §2
Candida albicans [19] = experiment: Upregulation of orf19.4531 gene expression in Candida albicans SC5314 at 3 uM after 45 mins by microarray method relative to control; assay type: functional; how it was run: as §1
Candida albicans [20] = experiment: Upregulation of orf19.6873.1 gene expression in Candida albicans SC5314 at 3 uM after 15 mins by microarray method relative to control; assay type: functional; how it was run: as §1
Candida albicans [21] = experiment: Upregulation of orf19.3089 gene expression in Candida albicans SC5314 at 3 uM after 15 mins by microarray method relative to control; assay type: functional; how it was run: as §1
Candida albicans [22] = experiment: Antifungal activity against Candida albicans ATCC 60193 measured at 24 hrs by broth dilution assay; assay type: functional; conditions: ATCC 60193, 24 h; how it was run: as §2
Nakaseomyces glabratus = experiment: Antifungal activity against Candida glabrata 70 measured at 48 hrs by broth dilution assay; assay type: functional; conditions: Nakaseomyces glabratus, 70, 48 h; how it was run: as §2
Candida albicans [23] = experiment: Antifungal activity against azole-resistant Candida albicans isolate DSY296 in immunocompetent Balb/c mouse candidiasis model assessed as reduction in CFU count in kidney at 40 mg/kg/day, ip regime measured on day 7 post infection; assay type: functional, organism-based
How it was run: (§5)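 Immunocompetent BALB/c mice, 10 per strain group, received 7 × 10^4 CFU of C. albicans in 200 µL saline via the lateral vein. Drug was given i.p. daily at 40 mg/kg/day as a 0.1 mg/mL solution in DMSO/PEG 400 (2:1), 100 µL per dose. On day 7, spleen and kidneys were weighed, homogenized, and plated on YPD agar (2 days, 30 °C) for CFU/g. Analysis used Wilcoxon rank-sum, P<0.05.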

Candida albicans [24] = experiment: Antifungal activity against Candida albicans 15T up to 96 hrs by broth dilution assay; assay type: functional, organism-based
Candida albicans [25] = experiment: Antifungal activity against azole-resistant Candida albicans isolate DSY296 in immunocompetent Balb/c mouse candidiasis model assessed as reduction in CFU count in spleen at 40 mg/kg/day, ip regime measured on day 7 post infection; assay type: functional, organism-based; how it was run: as §5
[26] = Chemical stability in RPMI-1640 buffer at 2 mM up to 72 hrs at 30 degC by LC-UV-MS analysis; conditions: 2000 µM
Candida albicans [27] = experiment: Antifungal activity against Candida albicans 15T measured at 24 hrs by broth dilution assay; assay type: functional; how it was run: as §2
Candida albicans [28] = experiment: Antifungal activity against Candida albicans 4T measured at 48 hrs by broth dilution assay; assay type: functional; how it was run: as §2
Pichia kudriavzevii = experiment: Antifungal activity against Candida krusei 193T measured at 72 hrs by broth dilution assay; assay type: functional; how it was run: as §2
Candida albicans [29] = experiment: Fungicidal activity against Candida albicans ATCC 60193 at 5 uM up to 24 hrs by time kill assay relative to control; assay type: functional; how it was run: as §4
Candida parapsilosis [30] = experiment: Antifungal activity against Candida parapsilosis 64E measured at 72 hrs by broth dilution assay; assay type: functional; conditions: Lodderomyces parapsilosis; how it was run: as §2
Cryptococcus neoformans = experiment: Antifungal activity against Cryptococcus neoformans measured at 48 hrs by broth dilution assay; assay type: functional, organism-based; how it was run: as §2

For `C/C=C/CNC(=N)NCCCCCCCCN1CCCCCCCCNC(=N)NC1=O`, which “fold change (FC)” value (Candida albicans [1]) is on record?
The value was 3.52.

And the Activity (Magnusiomyces capitatus)?
The Activity was “Active”.

What about the “fold change (FC)” value (Candida albicans [2]) of the same compound?
The value was 3.75.

And the “fold change (FC)” value (Candida albicans [3])?
Its value is 2.86.

And the MIC (Candida albicans [4])?
Its MIC is 5 µM (≈ 2.18 µg/mL).

And the “fold change (FC)” value (Candida albicans [5])?
Its value is 17.28.

And the “fold change (FC)” value (Candida albicans [6])?
Its value is 6.89.

And the MIC (Candida parapsilosis [7])?
The MIC was 40 µM (≈ 17.4 µg/mL).

And the Activity [8]?
The Activity was “Active”.

And the MIC (Candida albicans [9])?
Its MIC is 5 µM (≈ 2.18 µg/mL).

And the Activity (Candida parapsilosis [10])?
Its Activity is “Active”.

And the “fold change (FC)” value (Candida albicans [11])?
Its value is 3.49.

What about the “fold change (FC)” value (Candida albicans [12]) of the same compound?
Its value is 2.93.

What about the MIC (Candida parapsilosis [13]) of the same compound?
The MIC was 80 µM (≈ 34.9 µg/mL).

And the MIC (Candida albicans [14])?
The MIC was 5 µM (≈ 2.18 µg/mL).

And the MIC (Candida albicans [15])?
Its MIC is 5 µM (≈ 2.18 µg/mL).

And the “fold change (FC)” value (Candida albicans [16])?
The value was 2.28.

And the Activity (Candida albicans [17])?
The Activity was “inactive”.

And the MIC [18]?
Its MIC is 10 µM (≈ 4.36 µg/mL).

And the “fold change (FC)” value (Candida albicans [19])?
The value was 21.54.

What about the “fold change (FC)” value (Candida albicans [20]) of the same compound?
The value was 2.16.

What about the “fold change (FC)” value (Candida albicans [21]) of the same compound?
The value was 2.39.

What about the MIC (Candida albicans [22]) of the same compound?
Its MIC is 5 µM (≈ 2.18 µg/mL).

And the MIC (Nakaseomyces glabratus)?
Its MIC is > 80 µM.

What about the Activity (Candida albicans [23]) of the same compound?
The Activity was “Active”.

What about the Activity (Candida albicans [24]) of the same compound?
The Activity was “Active”.

And the Activity (Candida albicans [25])?
Its Activity is “Active”.

What about the Stability [26] of the same compound?
The Stability was “Stable”.

What about the MIC (Candida albicans [27]) of the same compound?
Its MIC is 5 µM (≈ 2.18 µg/mL).

What about the MIC (Candida albicans [28]) of the same compound?
Its MIC is 5 µM (≈ 2.18 µg/mL).

What about the MIC (Pichia kudriavzevii) of the same compound?
Its MIC is 80 µM (≈ 34.9 µg/mL).

What about the Activity (Candida albicans [29]) of the same compound?
Its Activity is 99.9%.

And the MIC (Candida parapsilosis [30])?
The MIC was 40 µM (≈ 17.4 µg/mL).

And the Activity (Cryptococcus neoformans)?
Its Activity is “Active”.
